The record followed here is ChEMBL document CHEMBL2311434, “Search for new tools to combat Gram-negative resistant bacteria among amine derivatives of 5-arylidenehydantoin” (2013).

In brackets after ≈: the same amount, converted by molar mass. Activity calls are given as the source filed them. The calls are words filed in the database; no cut-off is given here. Peptide text beside a SMILES is read from it. * marks the point of attachment. βNA = c1ccc2cc(N*)ccc2c1

The subject of assay [1] is Klebsiella aerogenes. The assay is described as follows: Chemosensitization of wild type Enterobacter aerogenes ATCC 13048 assessed as decrease in nalidixic acid MIC at 200 uM relative to control. The format is functional. The essentials: (§1)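 About 10^6 cells were put into 1 mL Mueller-Hinton broth with twofold serial dilutions of the antibiotic (CLSI). A fixed sub-inhibitory compound concentration was added, set without antibiotic, usually ≤1/4 MIC. Controls ran without inhibitor. Plates were read after 18 h at 37 °C. MICs are the means of three independent determinations. Activity gain = MIC without compound / MIC with compound.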

For assay [2], the system named is Klebsiella aerogenes. The assay is described as follows: Antibacterial activity against wild type Enterobacter aerogenes ATCC 13048 assessed as growth inhibition after 18 hrs by CLSI broth dilution method. The format is functional. Particulars: ATCC 13048, 18 h. The essentials:
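Broth dilution per CLSI in Mueller-Hinton broth, about 10^6 cells per 1 mL, read after 18 h at 37 °C. The compound alone, with no antibiotic, against reference strain ATCC 13048. MIC is the mean of three independent determinations.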
(Broth dilution looks for growth in wells or tubes with falling amounts of substance.)

For assay [3], the system named is Klebsiella aerogenes. The assay is described as follows: Antibacterial activity against Enterobacter aerogenes CM-64 overexpressing AcrAB-TolC assessed as growth inhibition after 18 hrs by CLSI broth dilution method. In kind it is functional. The following applies: CM-64, 18 h. In a few lines: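 Intrinsic MIC of each compound with no antibiotic added. About 10^6 cells were inoculated into 1 mL Mueller-Hinton broth with twofold serial dilutions, following CLSI guidelines. Plates were read after 18 h at 37 °C, in triplicate. MIC is the mean of three independent determinations.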

For assay [4], the system named is Klebsiella aerogenes. Kind of assay: Chemosensitization of Enterobacter aerogenes CM-64 overexpressing AcrAB-TolC assessed as decrease in nalidixic acid MIC at 200 uM relative to control. In kind it is functional. The essentials:
as §1

The subject of assay [5] is Klebsiella aerogenes. The assay is described as follows: Chemosensitization of Enterobacter aerogenes CM-64 overexpressing AcrAB-TolC assessed as decrease in sparfloxacin MIC at 200 uM relative to control. In kind it is functional. The essentials: as §1
Assay [6] concerns Klebsiella aerogenes. Kind of assay: Chemosensitization of Enterobacter aerogenes CM-64 overexpressing AcrAB-TolC assessed as decrease in nalidixic acid MIC at 63 uM relative to control. The format is functional. The essentials: as §1
The test system of assay [7] is Klebsiella aerogenes. The assay is described as follows: Chemosensitization of wild type Enterobacter aerogenes ATCC 13048 assessed as decrease in sparfloxacin MIC at 63 uM relative to control. In kind it is functional, organism-based. In a few lines: as §1
Assay [8] deals with Klebsiella aerogenes. Kind of assay: Chemosensitization of Enterobacter aerogenes CM-64 overexpressing AcrAB-TolC assessed as decrease in sparfloxacin MIC at 63 uM relative to control. In kind it is functional. In a few lines: as §1
Assay [9] concerns Klebsiella aerogenes. The assay is described as follows: Chemosensitization of Enterobacter aerogenes CM-64 overexpressing AcrAB-TolC assessed as decrease in nalidixic acid MIC at 100 uM relative to control.
Assay [10] has as its system Klebsiella aerogenes. Kind of assay: Chemosensitization of wild type Enterobacter aerogenes ATCC 13048 assessed as decrease in nalidixic acid MIC at 63 uM relative to control. In kind it is functional. The essentials: (§2)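 Antibiotic MIC by CLSI broth dilution: about 10^6 cells in 1 mL Mueller-Hinton broth with twofold antibiotic dilutions, 18 h at 37 °C, in triplicate. Compound held at a fixed sub-inhibitory level (≤MIC/4) set without antibiotic. Controls ran without inhibitor and without antibiotic. PAβN 50 µM served as reference. Activity gain = MIC without compound / MIC with compound. MICs are the mean of three determinations.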

Assay [11] deals with Klebsiella aerogenes. The assay is described as follows: Chemosensitization of Enterobacter aerogenes CM-64 overexpressing AcrAB-TolC assessed as decrease in chloramphenicol MIC at 63 uM relative to control. The format is functional. In a few lines:
as §1

The subject of assay [12] is Klebsiella aerogenes. The assay is described as follows: Chemosensitization of wild type Enterobacter aerogenes ATCC 13048 assessed as decrease in chloramphenicol MIC at 200 uM relative to control. The format is functional, organism-based. In a few lines: as §2
The test system of assay [13] is Klebsiella aerogenes. The assay is described as follows: Chemosensitization of Enterobacter aerogenes CM-64 overexpressing AcrAB-TolC assessed as decrease in chloramphenicol MIC at 200 uM relative to control. The format is functional. The essentials:
as §1

Assay [14] relates to Klebsiella aerogenes. The assay is described as follows: Chemosensitization of Enterobacter aerogenes CM-64 overexpressing AcrAB-TolC assessed as decrease in nalidixic acid MIC at 100 uM relative to control. In kind it is functional, organism-based. In a few lines: as §1
Assay [15] relates to Klebsiella aerogenes. Kind of assay: Chemosensitization of wild type Enterobacter aerogenes ATCC 13048 assessed as decrease in nalidixic acid MIC at 100 uM relative to control. The format is functional. The essentials: as §1
Assay [16] concerns Klebsiella aerogenes. Kind of assay: Chemosensitization of Enterobacter aerogenes CM-64 overexpressing AcrAB-TolC assessed as decrease in sparfloxacin MIC at 100 uM relative to control. In kind it is functional, organism-based. In a few lines: as §1
The test system of assay [17] is Klebsiella aerogenes. The assay is described as follows: Chemosensitization of wild type Enterobacter aerogenes ATCC 13048 assessed as decrease in […] at 50 uM relative to control. In kind it is functional, organism-based.
Assay [18] concerns Klebsiella aerogenes. The assay is described as follows: Chemosensitization of wild type Enterobacter aerogenes ATCC 13048 assessed as decrease in chloramphenicol MIC at 63 uM relative to control. The format is functional, organism-based. The essentials: as §2

Take `COc1ccccc1N1CCN(CC(O)CN2C(=O)N/C(=C\c3ccccc3)C2=O)CC1` (centres undefined): the “fold change (FC)” value in assay [1] is reported as 2. The MIC (commonly the lowest concentration found to suppress growth) in [2] was determined as 500 µM (≈ 218 µg/mL); in [3], 1000 µM (≈ 437 µg/mL). Also, the result in [4] was Active. Besides, the result in assay [5] was inactive.

In the case of `CCn1cc(C(=O)O)c(=O)c2ccc(C)nc21` [NALIDIXIC ACID], the MIC in [2] was 8 µM (≈ 1.86 µg/mL); in [3], 128 µM (≈ 29.7 µg/mL).

With `O=C1N/C(=C\c2ccc(Cl)cc2)C(=O)N1CC(O)CN1CCN(CCO)CC1` (centres undefined), in [6], the “fold change (FC)” value was determined as 4. Besides, the minimal inhibitory concentration (MIC) in [2] and in assay [3] was 250 µM (≈ 102 µg/mL) throughout. Also, the outcome in assay [7] was Active. In addition, in assay [8], the outcome was inactive.

In the case of `COc1ccccc1N1CCN(CC(O)CN2C(=O)N/C(=C\c3ccc(Cl)cc3)C2=O)CC1` (centres undefined), the “fold change (FC)” value in [1] was 2; in assay [9], 4. Further, the minimum inhibitory concentration (MIC) came to 500 µM (≈ 235 µg/mL) in assay [2] and 1000 µM (≈ 471 µg/mL) in assay [3]. The result in assay [5] was inactive.

With `COc1ccc(/C=C2\NC(=O)N(CC(O)CN3CCOCC3)C2=O)cc1` (centres undefined), the MIC in assay [2] and in assay [3] was above 2000 µM throughout. Further, the result in [8] was inactive.

As for `COc1ccc(/C=C2\NC(=O)N(CC(O)CN3CCN(C)CC3)C2=O)cc1.Cl` (centres undefined), the MIC in [2] and in assay [3] was above 2000 µM each time. Also, the “fold change (FC)” value in [8] came to 2.

Regarding `COc1ccc(/C=C2\NC(=O)N(CC(O)CN3CCCCC3)C2=O)cc1` (centres undefined), the MIC in [2] and in assay [3] was above 2000 µM throughout.

Take `COc1ccc(/C=C2\NC(=O)N(CC(O)CNC(C)C)C2=O)c(OC)c1` (centres undefined): the “fold change (FC)” value is listed as 4 in assay [6], 2 in assay [10], 4 in [8] and 4 in [11]. Also, the minimum inhibitory concentration (MIC) in assay [2] and in assay [3] was 250 µM (≈ 90.9 µg/mL) throughout. The outcome in [7] was Active.

On to `O=C(N[C@H](CO)[C@H](O)c1ccc([N+](=O)[O-])cc1)C(Cl)Cl` [CHLORAMPHENICOL], for which the minimal inhibitory concentration (MIC) in assay [2] came out at 4 µM (≈ 1.29 µg/mL); in [3], 256 µM (≈ 82.7 µg/mL).

`O=C(CN1C(=O)N/C(=C\c2ccccc2)C1=O)N1CCN(CCO)CC1`: the “fold change (FC)” value in [6] stood at 4; in assay [8], 2; in [11], 2. For the same molecule, the minimal inhibitory concentration (MIC) in assay [2] amounted to 125 µM (≈ 44.8 µg/mL); in assay [3], 250 µM (≈ 89.6 µg/mL).

On to `CCOc1ccccc1N1CCN(CC(O)CN2C(=O)N/C(=C\c3ccc(Cl)cc3)C2=O)CC1` (centres undefined), for which the minimal inhibitory concentration (MIC) was 500 µM (≈ 242 µg/mL) in [2] and 1000 µM (≈ 485 µg/mL) in assay [3]. Moreover, the result in assay [12] was Active. Besides, the “fold change (FC)” value in [9] was 4; in assay [5] it was 2.

`COc1ccc(/C=C2\NC(=O)N(CC(O)CN3CCN(c4ccccc4OC)CC3)C2=O)cc1OC` (centres undefined): the “fold change (FC)” value in assay [13] is recorded as 2. Also, the MIC in assay [2] and in [3] was 1000 µM (≈ 497 µg/mL) throughout. The result in assay [4] was Active. In assay [5], the outcome was inactive.

On to `C[C@@H]1CN(c2c(F)c(N)c3c(=O)c(C(=O)O)cn(C4CC4)c3c2F)C[C@H](C)N1` [SPARFLOXACIN], for which the figures for the MIC in [2] and in [3] were 0.06 µM (≈ 0.0235 µg/mL) and 1 µM (≈ 0.392 µg/mL), respectively.

As to `O=C(CN1C(=O)N/C(=C\c2ccc(Br)cc2)C1=O)N1CCN(CCO)CC1`, the “fold change (FC)” value in assay [6] is 4. For the same molecule, the MIC in assay [2] and in [3] was above 1250 µM each time.

As to `COc1ccc(/C=C2\NC(=O)N(CC(O)CN3CCN(c4ccccc4)CC3)C2=O)cc1OC` (centres undefined), the result in [14] was Active. Also, the minimal inhibitory concentration (MIC) in assay [2] and in [3] was 500 µM (≈ 233 µg/mL) throughout. Further, the “fold change (FC)” value in assay [15] was found to be 2. In addition, the result in assay [16] was inactive.

Turning to `CC(C)NCC(O)CN1C(=O)N/C(=C\c2ccc(Br)cc2)C1=O` (centres undefined), the MIC in [2] and in [3] was above 1250 µM in each case.

Regarding `COc1ccc(/C=C2\NC(=O)N(CC(O)CN3CCN(CCO)CC3)C2=O)c(OC)c1` (centres undefined), the “fold change (FC)” value came to 4 in assay [6], 2 in [8] and 4 in assay [11]. In addition, the MIC in [2] turned out to be 125 µM (≈ 54.3 µg/mL); in assay [3], 250 µM (≈ 109 µg/mL).

`N=C(N)NCCC[C@H](NC(=O)[C@@H](N)Cc1ccccc1)C(=O)Nc1ccc2ccccc2c1` [PABETAN] (H-Phe-Arg-βNA): the minimum inhibitory concentration (MIC) in assay [2] and in assay [3] was 5000 µM (≈ 2230 µg/mL) each time. In addition, the outcome in [17] was Active.

As to `COc1ccc(/C=C2\NC(=O)N(CC(O)CN3CCNCC3)C2=O)cc1.Cl.Cl` (centres undefined), the MIC in assay [2] and in [3] was above 2000 µM each time. Moreover, in assay [8], the “fold change (FC)” value turned out to be 2.

For the molecule `COc1ccc(/C=C2\NC(=O)N(CC(O)CNCCCN3CCN(C)CC3)C2=O)cc1.Cl` (centres undefined), the “fold change (FC)” value in assay [10] amounted to 2. The MIC in assay [2] and in [3] was above 2000 µM in each case. The result in assay [7] and in [18] was Active. The outcome in assay [8] was inactive.

For `CC(C)NCC(O)CN1C(=O)N/C(=C\c2ccc(Cl)cc2)C1=O` (centres undefined), the result in assay [6] and in assay [7] was Active. Further, the minimum inhibitory concentration (MIC) in assay [2] and in [3] was 250 µM (≈ 84.5 µg/mL) each time. Besides, the “fold change (FC)” value in assay [8] and in [11] was 4 each time.

`CCN(CC)c1ccc(/C=C2\NC(=O)N(CC(O)CN3CCN(CCO)CC3)C2=O)cc1` (centres undefined): the “fold change (FC)” value in [6] came out at 4; in assay [10], 2; in assay [8] it was 4; in assay [11], 4. The minimal inhibitory concentration (MIC) worked out at 125 µM (≈ 55.7 µg/mL) in assay [2] and 250 µM (≈ 111 µg/mL) in [3].

As to `COc1ccc(/C=C2\NC(=O)N(CC(O)CN3CCN(C(C)=O)CC3)C2=O)cc1` (centres undefined), in assay [6], the result was Active. Moreover, the MIC in assay [2] and in assay [3] was above 2000 µM in each case. The outcome in assay [8] was inactive.
